{
  "source": "BindingDB's records for doi:10.1021/jm901449m",
  "about": "(Progen Pharmaceuticals, 2010)",
  "key": {"[1]": {"target": "T1, Vascular endothelial growth factor A (Homo sapiens, UniProt P15692)", "T1 sequence (P15692 whole entry)": "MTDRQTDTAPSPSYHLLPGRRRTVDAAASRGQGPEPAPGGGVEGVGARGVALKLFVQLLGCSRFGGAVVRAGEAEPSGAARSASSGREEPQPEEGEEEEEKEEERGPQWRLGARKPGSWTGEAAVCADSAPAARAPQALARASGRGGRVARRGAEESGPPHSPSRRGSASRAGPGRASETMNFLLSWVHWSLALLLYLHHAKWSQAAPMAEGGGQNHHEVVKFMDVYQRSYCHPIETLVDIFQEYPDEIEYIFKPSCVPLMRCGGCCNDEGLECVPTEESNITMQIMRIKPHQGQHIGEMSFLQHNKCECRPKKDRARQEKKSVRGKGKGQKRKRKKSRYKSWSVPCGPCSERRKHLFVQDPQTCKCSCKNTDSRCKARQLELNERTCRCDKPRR", "assay": "Binding affinity to VEGF by surface plasmon-based solution affinity assay"}, "Heparanase": {"target": "T2, Heparanase (Homo sapiens, UniProt Q9Y251)", "T2 sequence (Q9Y251 whole entry)": "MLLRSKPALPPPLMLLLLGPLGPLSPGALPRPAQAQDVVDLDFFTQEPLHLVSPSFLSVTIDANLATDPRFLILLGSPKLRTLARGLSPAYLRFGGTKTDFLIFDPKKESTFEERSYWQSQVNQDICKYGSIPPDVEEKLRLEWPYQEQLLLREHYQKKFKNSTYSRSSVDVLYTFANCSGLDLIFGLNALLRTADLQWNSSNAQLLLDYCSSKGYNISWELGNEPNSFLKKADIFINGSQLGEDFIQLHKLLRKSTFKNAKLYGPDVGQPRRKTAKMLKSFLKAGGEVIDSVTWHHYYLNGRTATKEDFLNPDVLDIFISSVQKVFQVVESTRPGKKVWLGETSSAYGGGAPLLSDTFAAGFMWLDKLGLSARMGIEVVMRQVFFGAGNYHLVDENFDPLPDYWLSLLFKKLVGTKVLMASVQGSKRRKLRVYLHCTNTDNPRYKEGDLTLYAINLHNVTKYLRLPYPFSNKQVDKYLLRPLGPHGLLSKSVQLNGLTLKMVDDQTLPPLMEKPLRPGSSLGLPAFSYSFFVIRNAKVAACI", "assay": "Inhibition of human recombinant heparanase", "outline": "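Recombinant human heparanase assayed by ultrafiltration with 3H-labelled heparan sulfate as substrate (Km = 1.64 μM). Ki values with standard error were derived from inhibition response curves.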"}, "[2]": {"target": "Fibroblast growth factor 1 (Homo sapiens, UniProt P05230)", "sequence (P05230 whole entry)": "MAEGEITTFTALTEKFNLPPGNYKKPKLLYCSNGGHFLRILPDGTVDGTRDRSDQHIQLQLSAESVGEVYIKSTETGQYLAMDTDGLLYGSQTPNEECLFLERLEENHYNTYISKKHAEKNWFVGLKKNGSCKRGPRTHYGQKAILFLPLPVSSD", "assay": "Binding affinity to FGF1 by surface plasmon-based solution affinity assay", "outline": "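Surface plasmon resonance solution affinity assay on heparin-coated CM4 chips. Buffer: HBS-EP (10 mM HEPES pH 7.4, 150 mM NaCl, 3.0 mM EDTA, 0.005% polysorbate 20). Kd is the mean of at least duplicate measurements ± SD.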"}, "[3]": {"target": "Fibroblast growth factor 2 (Homo sapiens, UniProt P09038)", "sequence (P09038 143-288 limits assumed)": "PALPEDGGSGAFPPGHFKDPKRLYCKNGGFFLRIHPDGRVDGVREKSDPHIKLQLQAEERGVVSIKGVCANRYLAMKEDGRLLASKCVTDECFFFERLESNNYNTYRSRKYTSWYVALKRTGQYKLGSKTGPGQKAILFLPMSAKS", "assay": "Binding affinity to FGF2 by surface plasmon-based solution affinity assay", "outline": "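Surface plasmon resonance solution affinity assay on heparin-coated CM4 chips. FGF-2 binding run in HBS-EP containing 300 mM NaCl. Kd is the mean of at least duplicate measurements ± SD.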"}},
  "data": [
    {"smiles": "O=P(O)(O)OC[C@H]1O[C@H](O[C@@H]2[C@H](OS(=O)(=O)O)[C@@H](O[C@@H]3[C@H](OS(=O)(=O)O)[C@@H](O[C@@H]4[C@H](OS(=O)(=O)O)[C@@H](O[C@@H]5[C@@H](OS(=O)(=O)O)O[C@H](COS(=O)(=O)O)[C@@H](OS(=O)(=O)O)[C@@H]5OS(=O)(=O)O)O[C@H](COS(=O)(=O)O)[C@H]4OS(=O)(=O)O)O[C@H](COS(=O)(=O)O)[C@H]3OS(=O)(=O)O)O[C@H](COS(=O)(=O)O)[C@H]2OS(=O)(=O)O)[C@@H](OS(=O)(=O)O)[C@@H](OS(=O)(=O)O)[C@@H]1OS(=O)(=O)O", "note": "[PI-88]", "values": [
      {"measurement": "Kd", "setting": "[1]", "result": 2.2, "unit": "nM"},
      {"measurement": "Ki", "setting": "Heparanase", "result": 240, "unit": "nM"},
      {"measurement": "Kd", "setting": "[2]", "result": 0.24, "unit": "nM"},
      {"measurement": "Kd", "setting": "[3]", "result": 61, "unit": "nM"}
    ]}
  ]
}
